Measurements taken from ChEMBL document CHEMBL4321801, “Anti-prion Butenolides and Diphenylpropanones from the Australian Ascidian Polycarpa procera” (J Nat Prod, 2019).
The source made the active and inactive calls. No cut-off for these calls is given here.

Columns and labels:
Saccharomyces cerevisiae = assay: Anti-prion activity against [URE3] protein in Saccharomyces cerevisiae SB34 at 100 uM measured after 24 hrs by fluorimetry analysis
Method in brief: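 Whole-cell yeast assay for curing of the [URE3] prion at a single concentration of 100 μM, scored as yes/no curing. Guanabenz was run as the positive control.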

[1] = Anti-prion activity against [PSI+] protein in Saccharomyces cerevisiae STRg6 measured after 24 hrs by fluorimetry analysis
Method in brief: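 Whole-cell yeast assay for curing of the [PSI+] prion, which depends on compound uptake across the cell membrane. EC50 (μM) reported ± SE. Guanabenz was run as the positive control.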

COc1ccc(C[C@H](O)C(=O)c2cc(Br)c(O)c(Br)c2)cc1Br
Activity (Saccharomyces cerevisiae): Active
EC50 [1]: 29 µM

COc1ccc(C[C@@H]2OC(=O)C(O)=C2c2cc(Br)c(O)c(Br)c2)cc1Br
Activity (Saccharomyces cerevisiae): Active
EC50 [1]: 23 µM

COC1=C(c2cc(Br)c(O)c(Br)c2)[C@H](Cc2ccc(OC)c(Br)c2)OC1=O
Activity (Saccharomyces cerevisiae): Active
EC50 [1]: 65 µM

COC1=C(c2cc(Br)c(O)c(Br)c2)[C@H](Cc2cc(Br)c(OC)c(Br)c2)OC1=O
Activity (Saccharomyces cerevisiae): Active
EC50 [1]: 67 µM

COc1c(Br)cc(C[C@H](O)C(=O)c2cc(Br)c(O)c(Br)c2)cc1Br
Activity (Saccharomyces cerevisiae): Active
EC50 [1]: 33 µM

N=C(N)N/N=C/c1c(Cl)cccc1Cl [GUANABENZ]
Activity (Saccharomyces cerevisiae): Active
EC50 [1]: 26 µM

COc1c(Br)cc(C[C@@H]2OC(=O)C(O)=C2c2cc(Br)c(O)c(Br)c2)cc1Br
Activity (Saccharomyces cerevisiae): Active
EC50 [1]: 34 µM
